# This excerpt belongs to a sample that is enriched for hits.
# HUVEC inhibit = inhibitors of HUVEC proliferation, primary screen, cell-based, 384-well; CellTiter-Glo luminescence, 72 h; stronger effect = lower value; viability, % at 10 µM (by protocol); actives 1.1% (n = 86,000); AID 648, 2007;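 active means viability at or below 30%; inactive means viability above 30%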;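 further: 100% = median luminescence of DMSO-only cell control wells on each plate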
# Phagocyt inh = inhibitors of macrophage phagocytosis, primary screen, imaging, J774A.1 cells, IgG beads; J774A.1 macrophage IgG-bead phagocytosis; AID 1029, 2008; inhibition, % at 5 µM; actives 0.07% (n = 110,000);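 active means inhibition above the mean of the plate negative controls plus 5 SD, cut at about 13% in these data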;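 further: phagocytic index as fraction of beads internalized from green versus red external bead signal; plate controls were DMSO negative control for no effect and cytochalasin-D positive control for full effect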
# bCat KO growth = primary screen for growth suppressors in beta-catenin knockout HCT116 cells (colon tumor, human) | HCT116 beta-catenin knockout viability, CellTiter-Glo, 60 h; stronger effect = lower value | viability, % at 10 µM | actives 1.5% (n = 140,000);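 active means viability at or under a set limit, the compound median less 4 SD, cut at about 6% in these data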;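 further: 0% = Hyamine 1622 control at 20 µM and 100% = untreated cell control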
# Fibroblast inh = antiproliferative effect on LL 47 fibroblasts – human, LL 47 cells, CellTiter-Glo luminescence, primary screen | LL 47 human lung fibroblast viability, ATP luminescence; stronger effect = lower value | viability, % at 10 µM | actives 1.1% (n = 85,000) | AID 719, 2007;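 active means viability at or below 50% in the single dose screen; inactive means viability above 50%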;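 further: compound exposure lasted 72 h before the ATP readout; 100% = median luminescence of untreated cell-only wells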
#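 Times – overnight cell rest, 72 h compound treatment at 37 °C · Test system – human lung fibroblast line LL 47, low passage · Amount – 1,150 cells in each well · Controls – cell-only wells, no compound · Doses – 0.1% DMSO in all compound wells · Measured by – CellTiter-Glo luminescence · Buffer or medium – IMEM plus 15% FBS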
# H69AR inhibit = proliferation blockers of H69AR lung cancer cells, primary screen, cell-based, human, 86K library; H69AR lung tumor viability, ATP luminescence, 72 h; stronger effect = lower value; viability, % at 10 µM; actives 6% (n = 85,000); AID 598, 2007;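 active means viability at or below 40%; inactive means viability above 40%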;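 further: multidrug resistant small cell line overexpressing MRP-1 efflux transporter; 100% = mean luminescence of untreated control wells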
# PTEN del growth = growth suppression of PTEN-null HCT116, primary screen, cell-based, CellTiter-Glo | HCT116 PTEN-null viability, 60 h; stronger effect = lower value | viability, % at 10 µM | actives 1.2% (n = 140,000);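 active means viability at or below a set limit, 4 SD under the median of all tested compounds, cut at about 3.7% in these data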;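 further: PTEN knockout HCT116 line with beta catenin targeted HCT116 as companion control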
# * hit, by the source's call; . = no result shown.
SMILES,HUVEC inhibit,Phagocyt inh,bCat KO growth,Fibroblast inh,H69AR inhibit,PTEN del growth
O=C1N=c2ccccc2=C1c1sc(=S)n(CC2CCCO2)c1O (centres undefined),64.9,-0.5,61.0,73.5,41.9,50.5
CSCC[C@H](NC(=O)OC(C)(C)C)c1nnc(SCC(=O)Nc2ccc(C)cc2C)o1,83.8,-2.1,101.3,93.1,87.2,100.0
CCC1(C)NC(=O)N(CC(=O)N2N=C(c3ccccc3)CC2c2ccc(OC)cc2)C1=O (centres undefined),.,-4.2,91.6,.,.,83.3
COc1ccc2cc3c(N)nn(C(=O)Cc4ccccc4OC)c3nc2c1,28.0*,-0.5,19.8,68.0,46.3,16.6
COc1ccccc1/C=N/n1c(C)nnc1-n1nc(C)cc1C,100.7,-1.3,107.7,105.7,94.2,115.5
COC(=O)c1c(C(=O)OC)n(CCCN)c2ccc(C)cc12,87.2,-1.3,73.2,93.1,102.0,77.2
Cc1ccc2nc(-c3ccc(NC(=O)c4ccco4)cc3)[nH]c2c1,62.7,-0.5,94.4,101.4,50.7,91.1
COc1cc2nc(NCCN3CCOCC3)n3nc(-c4ccccc4)nc3c2cc1OC,82.9,.,.,106.5,65.5,.
COC(C)(C)[C@H](O)COc1c2ccoc2cc2oc(=O)ccc12,.,.,0.6*,.,.,0.7*
CCOc1nc(Nc2ccc(OC)c(Cl)c2)nc(OCC)n1,89.6,-1.2,90.7,92.0,36.4*,84.0
CSc1ccccc1NC(=O)COc1ccc(Cl)cc1Cl,.,1.6,68.2,.,.,79.5
Cc1c(C(=O)Nc2ccc(Cl)cn2)oc2ccccc12,64.1,.,53.4,75.0,58.9,55.0
CNc1ccc(Br)cc(C(=O)/C=C/c2cc(OC)ccc2OC)c1=O,79.5,.,7.4,89.6,0.6*,11.9
O=C(Nc1ncc(Cc2cccc(Cl)c2)s1)c1cccs1,31.0,0.8,32.6,83.5,35.3*,41.7
N=c1c2c(-c3ccccc3)c(-c3ccccc3)n(Cc3ccco3)c2ncn1Cc1ccco1,2.7*,-1.5,1.5*,.,1.4*,1.4*
CCCn1c(=S)[nH]c2cc(OC)c(OC)cc2c1=O,89.5,1.1,82.4,93.2,35.4*,90.7
O=C(OCC(=O)C12CC3CC(CC(C3)C1)C2)c1cccnc1Cl,.,-2.1,81.6,.,.,96.7
CCn1cc(C2C(C(=O)Nc3cc(C)ccn3)=C(C)NC3=C2C(=O)CC(C)(C)C3)c(C)n1 (centres undefined),.,-4.5,88.8,.,.,95.5
Cc1ccc(C2CC(c3ccc(C)cc3)n3nc(N)nc3N2)cc1 (centres undefined),.,-0.5,90.4,.,.,99.0
O=C(CSc1nnnn1-c1ccc2c(c1)OCO2)NCc1ccccc1,55.9,.,35.2,81.8,19.3*,33.9
COc1ccc(C(=O)/C=C/c2cn(CN3CCN(C)CC3)c3ccccc23)cc1,77.9,-0.8,13.8,101.0,22.1*,33.2
CCOc1ccc(-c2nnn(CC(=O)Nc3cc(OC)cc(OC)c3)n2)cc1OCC,54.5,-0.4,54.3,94.8,10.5*,62.9
COc1ccc(S(=O)(=O)N2CCN(CC(=O)Nc3ccc(C)c(F)c3)CC2)cc1,99.2,0.7,68.6,104.7,4.9*,76.2
C=CCn1c2ccccc2c2nnc(SC(CC)C(=O)Nc3sc4c(c3C#N)CCCC4)nc21 (centres undefined),.,.,53.5,.,.,51.6
CCOC(=O)C(NC(=O)CCC(=O)Nc1ccc(S(N)(=O)=O)cc1)C(O)c1ccccc1 (centres undefined),99.3,-0.4,96.0,.,31.6*,96.5
CC(Sc1nnc(-c2cccs2)n1-c1ccccc1)C(=O)NCc1ccc2c(c1)OCO2 (centres undefined),101.9,-0.6,94.8,103.4,38.8*,94.0
CCCCOc1ccc(C(=O)N2CCC(C)CC2)cc1,108.4,-2.4,94.5,100.0,100.5,105.6
COc1ccccc1C(=O)NNC1=C(C(=O)C(F)(F)F)CCC1,.,.,6.4,.,.,5.6
C1CCN(c2nc(N3CCCC3)nc(N3CCNCC3)n2)C1,89.7,-0.7,61.9,85.9,6.0*,50.6
